For series [1], the target named is T1, Alpha-2C adrenergic receptor (Homo sapiens, UniProt P18825).
T1 sequence (P18825 whole entry): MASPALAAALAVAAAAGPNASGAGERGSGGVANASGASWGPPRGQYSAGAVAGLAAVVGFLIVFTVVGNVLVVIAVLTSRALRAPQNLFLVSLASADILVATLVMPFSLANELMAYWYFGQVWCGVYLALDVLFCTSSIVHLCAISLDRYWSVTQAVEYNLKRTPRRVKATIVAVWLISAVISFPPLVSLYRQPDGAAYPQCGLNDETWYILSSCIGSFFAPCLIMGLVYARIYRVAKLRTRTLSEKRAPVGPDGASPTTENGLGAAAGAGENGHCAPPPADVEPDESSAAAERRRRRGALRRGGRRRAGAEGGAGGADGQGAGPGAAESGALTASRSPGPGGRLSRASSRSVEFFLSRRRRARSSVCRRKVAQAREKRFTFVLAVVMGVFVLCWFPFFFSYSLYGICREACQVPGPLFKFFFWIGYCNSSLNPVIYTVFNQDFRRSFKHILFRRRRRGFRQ
The series is described as follows: Binding affinity to adrenergic alpha2c receptor.

The target of series [2] is Cytochrome P450 3A4 (Homo sapiens, UniProt P08684).
Cytochrome P450 3A4, sequence (P08684 whole entry): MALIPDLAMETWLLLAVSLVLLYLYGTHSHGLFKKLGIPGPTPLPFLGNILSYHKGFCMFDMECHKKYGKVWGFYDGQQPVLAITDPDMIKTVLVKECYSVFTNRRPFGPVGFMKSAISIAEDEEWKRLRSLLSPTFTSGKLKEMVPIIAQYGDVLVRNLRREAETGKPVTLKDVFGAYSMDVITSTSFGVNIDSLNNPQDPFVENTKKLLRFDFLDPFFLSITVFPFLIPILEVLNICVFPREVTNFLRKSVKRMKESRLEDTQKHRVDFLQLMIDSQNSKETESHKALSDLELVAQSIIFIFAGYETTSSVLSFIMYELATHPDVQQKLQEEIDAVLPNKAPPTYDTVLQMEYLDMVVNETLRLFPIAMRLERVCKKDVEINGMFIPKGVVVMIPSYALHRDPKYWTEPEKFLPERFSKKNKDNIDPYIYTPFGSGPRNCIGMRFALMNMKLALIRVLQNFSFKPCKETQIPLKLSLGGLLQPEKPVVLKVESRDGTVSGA
For series [3], the target named is Delta-type opioid receptor (Homo sapiens, UniProt P41143). Kind of series: Binding affinity to delta opioid receptor.
Delta-type opioid receptor, sequence (P41143 whole entry): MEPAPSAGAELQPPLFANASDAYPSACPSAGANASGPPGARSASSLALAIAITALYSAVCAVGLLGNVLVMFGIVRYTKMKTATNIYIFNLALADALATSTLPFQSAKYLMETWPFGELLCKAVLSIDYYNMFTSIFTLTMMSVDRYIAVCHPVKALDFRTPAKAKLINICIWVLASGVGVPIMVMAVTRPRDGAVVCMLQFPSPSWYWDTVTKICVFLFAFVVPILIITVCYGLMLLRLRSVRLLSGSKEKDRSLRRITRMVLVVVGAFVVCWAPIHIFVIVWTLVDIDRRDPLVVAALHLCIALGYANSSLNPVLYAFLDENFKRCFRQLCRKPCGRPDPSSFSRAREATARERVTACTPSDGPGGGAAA
In series [4] the test system is Rattus norvegicus. The series is described as follows: Antidepressant activity in rat assessed as immobility time at 0.6 mg/kg, po by forced swimming test (reference value: 150.3 +/- 11.1 sec). Format: functional.
For series [5], the system named is Rattus norvegicus. The series is described as follows: Antidepressant activity in rat assessed as immobility time at 1.3 mg/kg, po by forced swimming test (reference value: 150.3 +/- 11.1 sec). Format: functional. The method in brief: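 Rats received single compounds by mouth in a Porsolt forced swimming test. The read-out was immobility time in seconds, compared with a saline control, with imipramine 20 mg/kg po as the reference antidepressant. Values are mean ± SEM, n = 10 per group.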

The test system of series [6] is Rattus norvegicus. The series is described as follows: Antidepressant activity in rat assessed as immobility time at 20 mg/kg, po by forced swimming test (reference value: 138.6 +/- 12 sec). In kind it is functional.
The test system of series [7] is Rattus norvegicus. The series is described as follows: Antidepressant activity in rat assessed as immobility time at 20 mg/kg, po by forced swimming test (reference value: 169.6 +/- 19 sec). In kind it is functional. The essentials:
(§1)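 Rat forced swimming test (Porsolt): test substances given orally, and immobility time in seconds is recorded as mean ± SEM. Imipramine serves as the reference antidepressant.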

Series [8] deals with Rattus norvegicus. The series is described as follows: Antidepressant activity in rat assessed as immobility time at 20 mg/kg, po by forced swimming test (reference value: 158.7 +/- 8.9 sec). Format: functional. The method in brief:
as §1

Series [9] relates to Rattus norvegicus. The series is described as follows: Antidepressant activity in rat assessed as immobility time at 20 mg/kg, po by forced swimming test (reference value: 150.3 +/- 11.1 sec). In kind it is functional. The method in brief: as §1
Series [10] concerns Rattus norvegicus. Kind of series: Antidepressant activity in rat assessed as immobility time at 0.6 mg/kg, po by forced swimming test (reference value: 169.6 +/- 19 sec). In kind it is functional. The method in brief: as §1
In series [11] the test system is Rattus norvegicus. The series is described as follows: Antidepressant activity in rat assessed as immobility time at 5.2 mg/kg, po by forced swimming test (reference value: 169.6 +/- 19 sec). Format: functional. The method in brief:
as §1

Series [12] relates to Rattus norvegicus. Kind of series: Antidepressant activity in rat assessed as immobility time at 2.6 mg/kg, po by forced swimming test (reference value: 169.6 +/- 19 sec). In kind it is functional. The method in brief: as §1
Series [13] has as its system Rattus norvegicus. Kind of series: Antidepressant activity in rat assessed as immobility time at 1.3 mg/kg, po by forced swimming test (reference value: 169.6 +/- 19 sec). Format: functional. The essentials:
as §1

Series [14] relates to Rattus norvegicus. Kind of series: Antidepressant activity in rat assessed as immobility time at 7.6 mg/kg, po by forced swimming test (reference value: 169.6 +/- 19 sec). Format: functional. The essentials:
as §1

The target in series [15] is T2, D(4) dopamine receptor (Homo sapiens, UniProt P21917).
T2 sequence (P21917 whole entry): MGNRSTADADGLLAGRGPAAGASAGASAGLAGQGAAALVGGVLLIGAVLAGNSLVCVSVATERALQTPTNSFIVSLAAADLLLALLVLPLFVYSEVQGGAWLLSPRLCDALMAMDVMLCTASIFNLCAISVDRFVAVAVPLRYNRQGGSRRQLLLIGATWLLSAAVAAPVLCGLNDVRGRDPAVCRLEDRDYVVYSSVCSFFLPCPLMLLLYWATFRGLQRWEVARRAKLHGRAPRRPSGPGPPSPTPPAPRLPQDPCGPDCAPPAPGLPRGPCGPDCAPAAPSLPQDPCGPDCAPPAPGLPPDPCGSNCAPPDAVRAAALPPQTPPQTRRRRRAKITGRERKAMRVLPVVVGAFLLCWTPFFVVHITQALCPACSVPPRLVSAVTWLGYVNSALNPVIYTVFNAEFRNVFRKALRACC
Kind of series: Binding affinity to dopamine D4 receptor.

Series [16] is described as follows: Plasma concentration in po dosed rat after 270 mins. Format: ADME, organism-based. The essentials:
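Rats were fed the pure compound orally, and plasma concentration was followed over time, including the 270 min point. AUC was expressed relative to the compound given alone, set at 100%.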

Series [17] deals with Rattus norvegicus. The series is described as follows: Reduction in corticotropin-releasing hormone mRNA expression in rat hyphalamic paraventricular nucleus at 0.2 mg/kg, po, qd for 8 weeks. Format: functional. The arrangement: scale not given: the % may be the effect or the level left.
Series [18] has as its target T3, Corticotropin-releasing factor receptor 1 (Homo sapiens, UniProt P34998).
T3 sequence (P34998 whole entry): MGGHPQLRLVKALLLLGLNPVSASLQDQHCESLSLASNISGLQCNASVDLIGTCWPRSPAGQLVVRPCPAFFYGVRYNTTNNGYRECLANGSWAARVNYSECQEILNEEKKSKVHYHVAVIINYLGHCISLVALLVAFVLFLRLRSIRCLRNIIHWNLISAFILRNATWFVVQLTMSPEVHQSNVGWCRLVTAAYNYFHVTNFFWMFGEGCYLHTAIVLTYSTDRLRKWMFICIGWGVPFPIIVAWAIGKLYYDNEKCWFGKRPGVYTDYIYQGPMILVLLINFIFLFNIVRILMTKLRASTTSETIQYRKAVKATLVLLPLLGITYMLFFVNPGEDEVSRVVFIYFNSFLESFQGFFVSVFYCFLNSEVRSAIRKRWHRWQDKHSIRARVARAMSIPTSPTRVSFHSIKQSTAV
Kind of series: Inhibition of recombinant CRF1 receptor expressed in CHO cells assessed as inhibition of CRF-induced cAMP formation. Format: functional, cell-based. Background: Changes in cAMP serve as a functional read-out for many G protein-coupled receptors.

The nature of series [19]: Permeability across apical to basolateral side in human Caco-2 cells. In kind it is ADME, cell-based. To be noted: read-out: permeability. The essentials: (§2)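 Caco-2 colon adenocarcinoma cells were grown as monolayers in Transwell chambers, and compound was dosed to the apical or the basolateral side. Transport was measured apical to basolateral (absorption) and basolateral to apical (efflux). The result is given as apparent permeability in cm/s.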
A general note: Caco-2 monolayers are a common model of the intestinal barrier.

The nature of series [20]: Permeability across basolateral to apical side in human Caco-2 cells. In kind it is ADME, cell-based. To be noted: read-out: permeability. The method in brief:
as §2

Series [21] relates to Rattus norvegicus. The series is described as follows: Antidepressant activity in rat assessed as immobility time at 0.5 mg/kg, po by forced swimming test (reference value: 158.7 +/- 8.9 sec). In kind it is functional. The method in brief: as §1
For series [22], the system named is Rattus norvegicus. The series is described as follows: Antidepressant activity in rat assessed as immobility time at 0.08 mg/kg, po by forced swimming test (reference value: 158.7 +/- 8.9 sec). In kind it is functional. The essentials: as §1
The target in series [23] is T3, Corticotropin-releasing factor receptor 1. Kind of series: Inhibition of CRF1 receptor.
In series [24] the test system is Rattus norvegicus. Kind of series: Reduction in %5HT1A receptor mRNA expression in rat hippocampus at 0.2 mg/kg, po, qd for 8 weeks. In kind it is functional. Further details: scale not given: the % may be the effect or the level left.
The target in series [25] is D(3) dopamine receptor (Homo sapiens, UniProt P35462). The series is described as follows: Binding affinity to dopamine D3 receptor.
D(3) dopamine receptor, sequence (P35462 whole entry): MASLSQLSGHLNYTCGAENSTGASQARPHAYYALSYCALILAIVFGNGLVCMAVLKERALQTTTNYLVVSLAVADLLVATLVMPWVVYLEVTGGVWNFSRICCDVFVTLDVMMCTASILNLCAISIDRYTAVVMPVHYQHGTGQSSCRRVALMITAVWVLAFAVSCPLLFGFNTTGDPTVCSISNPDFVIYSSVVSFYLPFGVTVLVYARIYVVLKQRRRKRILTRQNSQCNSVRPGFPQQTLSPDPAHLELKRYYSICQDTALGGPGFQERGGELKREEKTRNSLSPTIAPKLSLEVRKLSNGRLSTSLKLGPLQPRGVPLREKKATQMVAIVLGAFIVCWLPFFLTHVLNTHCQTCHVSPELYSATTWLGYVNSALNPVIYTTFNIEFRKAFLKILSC
Series [26] concerns Rattus norvegicus. Kind of series: Antidepressant activity in rat assessed as immobility time at […], po by forced swimming test (reference value: 158.7 +/- 8.9 sec). Format: functional.

Consider ten molecules from ChEMBL document CHEMBL1157752, “Lessons learned from herbal medicinal products: the example of St. John's Wort (perpendicular)” (J Nat Prod, 2010).

On to `O=C(O)[C@H]1O[C@@H](Oc2c(-c3ccc(O)c(O)c3)oc3cc(O)cc(O)c3c2=O)[C@H](O)[C@@H](O)[C@@H]1O` [MIQUELIANIN], for which the affinity in [1], expressed as Ki, was 4060 nM.

For `O=c1c(-c2c(O)cc(O)c3c(=O)cc(-c4ccc(O)cc4)oc23)c(-c2ccc(O)cc2)oc2cc(O)cc(O)c12`, the IC50 (in general, the concentration that inhibits the measured activity by half) in [2] stood at 80 nM.

Turning to `O=c1cc(-c2ccc(O)c(-c3c(O)cc(O)c4c(=O)cc(-c5ccc(O)cc5)oc34)c2)oc2cc(O)cc(O)c12` [AMENTOFLAVONE], in series [3], the Ki (usually the equilibrium dissociation constant of an inhibitor or competing ligand from its target) worked out at 36.5 nM.

For `C[C@@H]1O[C@@H](O[C@H]2C(=O)c3c(O)cc(O)cc3O[C@@H]2c2ccc(O)c(O)c2)[C@H](O)[C@H](O)[C@H]1O` [ASTILBIN], the Time was found to be 148.6 s in [4] and 163.7 s in series [5].

For `CN(C)CCCN1c2ccccc2CCc2ccccc21` [IMIPRAMINE], the Time in series [6] was determined as 77.5 s; in series [7], 95.4 s; in series [8], 97.1 s; in series [9], 86.1 s.

For `O=c1c(O[C@@H]2O[C@H](CO)[C@@H](O)[C@H](O)[C@H]2O)c(-c2ccc(O)c(O)c2)oc2cc(O)cc(O)c12` [ISOQUERCETIN], the Time in [4] worked out at 100.4 s.

In the case of `O=c1c(O[C@@H]2O[C@H](CO)[C@H](O)[C@H](O)[C@H]2O)c(-c2ccc(O)c(O)c2)oc2cc(O)cc(O)c12` [HYPEROSIDE], the Time stood at 101.2 s in [10]; 149.2 s in [11]; 133.7 s in [12]; 109.5 s in series [13]; 158.8 s in series [14].

Take `O=c1c(O)c(-c2ccc(O)c(O)c2)oc2cc(O)cc(O)c12` [QUERCETIN]: in [15], the Ki was determined as 7850 nM.

In series [16], `Cc1cc(O)c2c(=O)c3c(O)cc(O)c4c5c(O)cc(O)c6c(=O)c7c(O)cc(C)c8c1c2c(c34)c(c78)c65` [HYPERICIN] had a concentration at 4.5 h of 6 ng/mL. For the same molecule, the Activity in series [17] turned out to be 16%; in series [24], 11%. The IC50 in series [18] amounted to 300 nM; in series [23] it was 300 nM; in series [2], 8700 nM. Also, the Papp A→B in series [19] was 0.25 ×10⁻⁶ cm/s. Further, the Papp B→A in series [20] is 12 ×10⁻⁶ cm/s. The results for the Time in series [21], in [22] and in series [26] were 147.8 s, 154.7 s and 110.2 s, respectively. The Ki in series [25] stood at 34.5 nM.

Take `C[C@@H]1O[C@@H](Oc2c(-c3ccc(O)c(O)c3)oc3cc(O)cc(O)c3c2=O)[C@H](O)[C@H](O)[C@H]1O` [QUERCITRIN]: the Time in series [4] came to 149.9 s; in [5] it was 162.3 s.
